# Most compounds without a hit are left out; they make up all but 4.2% or so of the library.
# KCNQ1 act – human KCNQ1 channel potentiation or activation. P51787. CHO-K1 KCNQ1, thallium flux FluxOR fluorescence; stronger effect = higher value. B-score at 10 µM. actives 0.35% (n = 310,000);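 active means fluorescence ratio B-score, a plate-corrected score, at least three library SD, with initial intensity B-score within 5 SD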
#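 assay system = KCNQ1-transfected CHO-K1 cells | medium = assay buffer with matched DMSO | probe or stimulus = depolarizing K+/Tl+ stimulus, K2SO4 and Tl2SO4 each 12.5 mM in 5x stock | dosing = single dose | incubation = dye 90 min, compound 20 min, room temperature | detection = kinetic FluxOR fluorescence, 10 s baseline plus 110 s post-stimulus | evaluation = ratio B score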
# KCNQ1 block – human KCNQ1 channel inhibition; P51787; CHO-K1 KCNQ1, FluxOR thallium flux fluorescence; stronger effect = higher value; AID 2642; actives 1.3% (n = 310,000); B-score at 10 µM;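 active means compounds whose thallium flux B-score, printed positive for inhibition, exceeds three library SD while starting fluorescence stays within three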;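 further: channel opened by potassium depolarization with thallium stimulus after 20 min compound exposure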
# hERG protect – shields human hERG channel from block by proarrhythmic agents; CHO-hERG, FluxOR thallium flux, dofetilide IC70 present; Q12809; actives 0.51% (n = 310,000); activation (rescue from dofetilide block), less the hit threshold, % at 10 µM;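 active means activation above the mean of controls blocked by dofetilide plus 5 SD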;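 further: thallium influx through hERG after potassium depolarization seen as dye fluorescence rise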
# Mot1-301 SUMO – SUMOylation pathway inhibition by Mot1-301 growth rescue; S. cerevisiae Mot1-301 growth rescue, ATP luminescence, 38.5C; percent above DMSO median, 100 means doubled; actives 1% (n = 320,000); growth rescue, % at 18.8 µM; AID 2716;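 active means every valid replicate shows activation above 250% relative to neutral control wells; inactive means the rest, any valid replicate at or below 250%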;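 further: OY570 slx delta 5 strain wells were the positive control but not used for scaling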
# AI-2 QS mod – Vibrio harveyi AI-2 quorum sensing modulation; Vibrio harveyi JMH597 AI-2 luminescence/OD600 ratio, 9 h; stronger effect = lower value; strain lacks LuxN and CqsS sensors; 0 = neutral-control median; activity change, % at 7.5 µM; actives 0.4% (n = 300,000); AID 2094; in the data active means activity change below about -75%, passing the limit was not always enough; inconclusive means no clear call, values can overlap the other calls;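 further: luminescence divided by OD600 gain over 9 h not by final OD600 alone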
# KCC2 mod – modulates chloride dependent transport by human KCC2; actives 2.2% (n = 190,000); KCC2 cells, thallium flux FluoZin-2 fluorescence; B-score of Tl+ flux slope (higher = more flux/activation; lower = inhibition) at 10 µM; Q9H2X9; AID 1456;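 active means thallium flux slope and its plate-corrected score both differing from the plate sample mean at a set confidence after two filtering rounds, in either direction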;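 further: slope of fluorescence scaled to starting intensity during 10 to 20 s after thallium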
# KCC2 sec1 – KCC2 (human) modulation, secondary assay; AID 1713; normalised thallium flux (F/F0 slope) at 10 µM; shares compounds with KCC2 mod; HEK293-KCC2, thallium flux, FluoZin2 fluorescence; stronger effect = higher value; actives 15% (n = 3,700);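 active means thallium flux slope above the same plate's solvent-only control mean plus 3 SD; inconclusive means the two replicate wells disagree; inactive means no significant difference from solvent-only control wells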
# KCC2 bumet counter – thallium flux despite bumetanide block in KCC2 cells, secondary assay 3; shares compounds with KCC2 mod; HEK293-KCC2 + bumetanide/ouabain, thallium flux FluoZin2; stronger effect = higher value; normalized thallium flux at 10 µM; actives 49% (n = 3,700);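 active means thallium entry rate above the same plate's blocked-transporter control wells by more than 3 SD; inconclusive means the two repeat wells disagree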;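 further: raw slope of fluorescence over initial fluorescence between 10 and 20 s after thallium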
# KCC2 secondary2 – confirmation of human KCC2 transport modulators; HEK293-KCC2, thallium flux FluoZin2 fluorescence; actives lie on both sides; F/F0 rise rate, 10–20 s post-thallium; normalized thallium flux at 10 µM; actives 23% (n = 3,700); shares compounds with KCC2 mod;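 active means thallium flux slope more than 3 SD above or below the plate's solvent-only control mean, mostly below; inconclusive means the two repeat wells disagreed; inactive means no significant shift from solvent-only controls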;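 further: raw slope with 0.1% DMSO as baseline and bumetanide as block control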
# HEK293 Tl flux – counter-screen for KCC2 modulators: effect in parental HEK293 cells; shares compounds with KCC2 mod; actives 46% (n = 3,700); thallium flux rate (normalised fluorescence) at 10 µM; thallium flux FluoZin2, ouabain; baseline-ratio fluorescence slope, 10–20 s after thallium; AID 1716;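 active means thallium flux rate significantly above the same plate's solvent-only control wells, beyond their mean plus 3 SD; inconclusive means the two replicate wells gave conflicting results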
# KCC2 ouabain – confirmation of human KCC2 modulators with ouabain. AID 1717. raw Tl+ flux slope (below DMSO = inhibition, above = activation) at 10 µM. actives 48% (n = 3,700). HEK293-KCC2, thallium flux FluoZin2 fluorescence; bidirectional: low = inhibitor, high = activator. shares compounds with KCC2 mod;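 active means thallium flux slope beyond 3 SD from same-plate DMSO control mean in most replicates, usually higher, sometimes lower; inconclusive means repeat tests gave conflicting results; inactive means no significant difference from controls in most replicates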;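 further: slope of initial-normalized fluorescence between seconds 10 and 20 after thallium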
# HEK293 Tl flux2 – parental HEK flux effect, counter-screen 2; thallium flux slope at 10 µM; HEK293 parental, thallium flux FluoZin-2 fluorescence slope; shares compounds with KCC2 mod; actives 33% (n = 3,700); AID 1718;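 active means thallium flux slope above the same plate's solvent-control mean plus 3 SD in both duplicate wells; inconclusive means duplicate wells that disagreed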;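 further: run without ouabain in cells lacking the KCC2 cotransporter; slope of fluorescence scaled to its starting value between 10 and 20 s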
# An asterisk follows results filed as active; i = inactive; ? = inconclusive; / = not tested or not shown.
SMILES,KCNQ1 act,KCNQ1 block,hERG protect,Mot1-301 SUMO,AI-2 QS mod,KCC2 mod,KCC2 sec1,KCC2 bumet counter,KCC2 secondary2,HEK293 Tl flux,KCC2 ouabain,HEK293 Tl flux2
Cc1cc(NC(=O)CSc2ccc3nnc(-c4cccs4)n3n2)no1,i,i,-7,11,9,-2.2,/,/,/,/,/,/
O=C(/C=C/c1ccc(Br)cc1)NC(=S)N1CCOCC1,i,i,-8,23,7,8.7*,0.008,0.024*,0.037,0.017*,0.031*,0.019*
COc1ccc(S(=O)(=O)NCc2ccc(C(=O)N3CCN(Cc4ccccc4)CC3)cc2)cc1,i,i,-7,7,22,/,/,/,/,/,/,/
CN1CCC(N(C)C(=O)/C(C#N)=C/c2ccc(OC(F)F)cc2)CC1,i,i,-12,/,16,-0.18,/,/,/,/,/,/
CC(=O)c1cccc(NC(=S)NC(=O)c2ccccc2)c1,i,i,-1,10,10,4.5*,0.0065,0.02*,0.032,0.018*,?,0.016*
O=S(=O)(c1cccs1)n1cccn1,i,i,-8,-7,26,/,/,/,/,/,/,/
Cc1onc(-c2ccccc2Cl)c1C(=O)O/N=C(\N)c1ccc([N+](=O)[O-])o1,i,i,-10,-11,?,-1.4,/,/,/,/,/,/
O=C1c2ccc([N+](=O)[O-])cc2C(=O)N1Cc1cccnc1,i,i,-4,-11,18,/,/,/,/,/,/,/
CCN(CCCNC(=O)CN(C)S(=O)(=O)c1cccc2nsnc12)c1ccccc1,i,i,-10,92,4,/,0.0059,0.0043,?,0.0074,0.016,0.0097
CCN(CCCNC(=O)COc1cc(=O)n(CC)c2ccccc12)c1ccccc1,i,i,-22,4,21,4.6*,0.0058,0.0043,?,0.0063*,0.017,0.01
Cc1cccnc1CN1CCN(C(=O)c2cc(COc3ccc4ncccc4c3)on2)CC1,i,i,-17,1,13,/,0.0085,0.0066,?,0.0075,0.017*,0.01
CCc1cc(-c2n[nH]c(=S)n2-c2cccc(C)c2)cs1,i,i,-5,-22,/,43*,0.012*,0.11*,0.029,0.02*,0.047*,0.01
CCCn1c(=O)c2ccccc2n2c(SCCOc3ccccc3)nnc12,i,i,-15,6,27,-4.9*,0.0058,0.0028*,?,0.0047*,?,0.0077*
COc1ccc(/C=C/C(=O)C2(O)CCCCC2)cc1OC,i,i,-15,115,-44,-1.5,/,/,/,/,/,/
CCOc1ccccc1-n1nnnc1SCc1nc2ccccc2s1,i,i,-16,-4,6,/,0.015,?,0.024*,0.0058*,0.013*,0.0091
O=C(CSc1ncnc2sc3c(c12)CCCC3)c1ccco1,i,i,-11,24,15,19*,?,0.095*,0.038,?,0.055*,?
Cc1sc2nc(SCC(=O)OC(C)C)n(C)c(=O)c2c1C,i,i,-11,/,29,/,0.0077,0.014*,0.035,0.015*,0.026*,0.018*
CNc1nc(-c2ccc3c(c2)CCN3C(=O)c2ccccc2F)c(C)s1,i,i,-7,2,9,-0.15,/,/,/,/,/,/
CN1CCN(C(=S)NC(=O)c2ccc(Br)cc2)CC1,i,i,-14,0,9,12*,?,0.016*,0.032,0.012*,0.026*,0.012
CC1CCN(C(=O)CNC(=O)c2ccc(Br)o2)CC1,/,/,/,-9,/,/,/,/,/,/,/,/
Cc1ccc(/C=N\NC(=O)/C(=C\Nc2nccc(C)n2)NC(=O)c2ccccc2)cc1,i,i,-6,407,34,/,/,/,/,/,/,/
c1ccc2c(c1)[nH]c1c(N3CCC4(CC3)OCCO4)ncnc12,i,i,-19,25,6,/,0.0061,0.0049,0.032,0.0078,0.018,0.012
COc1cc(NC(=O)CSc2ncnc3scc(-c4ccccc4)c23)c(C(=O)O)cc1OC,i,i,-7,-27,12,-0.074,/,/,/,/,/,/
Cc1nc2c(-c3ccc(Cl)cc3)c(C)[nH]n2c(=O)c1Cc1ccccc1,i,i,-7,-2,149,4.9*,0.0066,0.013*,?,0.012*,?,0.012*
NS(=O)(=O)c1ccc(NC(=O)COC(=O)c2ccc(Cl)cc2[N+](=O)[O-])cc1,i,i,-5,5,-13,1,/,/,/,/,/,/
CC(C)CC(OC(=O)c1nsc(Cl)c1Cl)C(=O)NCc1cccs1 (configuration not stated),i,i,-2,i,3,-3.7*,0.0061,0.0042,0.028,0.007,0.018,0.0097
COc1ccc(C2CC(c3ccccc3)n3nc(NC(=O)c4cccs4)nc3N2)cc1 (configuration not stated),i,i,-10,-9,20,-3.3*,0.0073,0.0067,0.032,0.0078,0.018,0.011
Cc1nn(-c2ccccc2)nc1C(=O)Nc1nnc(C(F)(F)F)s1,i,i,-18,-15,24,24*,0.016*,0.049*,0.033,0.019*,0.04*,0.013*
COc1ccc(/C=N/NC(=O)CNC(=O)c2cccs2)cc1,i,i,-10,292,-73,0.053,/,/,/,/,/,/
CCc1ccc(NC(=O)CCn2c(=O)oc3ccccc32)cc1,i,i,-4,-1,19,/,0.0072,0.004,0.028,0.0071,?,0.0095
